What all share (type): functional
The subject of assay [1] is Candida albicans. Nature of the assay: Antibiofilm activity against Candida albicans ATCC 10231 at 1 mM after 24 hrs by XTT reduction assay relative to control. Also on record: scale not given: the % may be the effect or the level left. The gist of the method: (§1)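 Biofilms grown on sterilized PVC disks: 1·10^6 cfu/ml Candida cells adhered for 1.5 h at 37 °C with shaking, washed with PBS, then matured 48 h at 37 °C in RPMI 1640 (MOPS, pH 7). Preformed biofilms were washed and exposed to drug, alone or in two-dimensional checkerboard combination, in RPMI 1640 for 24 h at 37 °C on a rocker.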
In general terms: Tetrazolium dyes change colour on reduction, which living cells bring about.

Assay [2] concerns Candida albicans. Nature of the assay: Antibiofilm activity against Candida albicans ATCC 24433 at 1 mM after 24 hrs by XTT reduction assay relative to control. Also on record: scale not given: the % may be the effect or the level left. An outline of the steps:
as §1

In assay [3] the test system is Meyerozyma guilliermondii. Put plainly: Antibiofilm activity against Candida guilliermondii a410 at 1 mM after 24 hrs by XTT reduction assay relative to control. More on the design: scale not given: the % may be the effect or the level left. The gist of the method: as §1
Assay [4] has as its system Meyerozyma guilliermondii. Put plainly: Antibiofilm activity against Candida guilliermondii a410 at 0.1 uM to 100 mM after 48 hrs by XTT reduction assay relative to control. More on the design: scale not given: the % may be the effect or the level left. An outline of the steps: as §1
Assay [5] deals with Meyerozyma guilliermondii. Nature of the assay: Antibiofilm activity against Candida guilliermondii ATCC 6260 at 0.1 uM to 100 mM after 48 hrs by XTT reduction assay relative to control. Also on record: scale not given: the % may be the effect or the level left. The gist of the method:
as §1

In assay [6] the test system is Candida albicans. Put plainly: Antibiofilm activity against Candida albicans ATCC 90028 at 0.1 uM to 100 mM after 48 hrs by XTT reduction assay relative to control. More on the design: scale not given: the % may be the effect or the level left. The gist of the method:
as §1

Assay [7] concerns Meyerozyma guilliermondii. Nature of the assay: Antibiofilm activity against Candida guilliermondii a410 after 48 hrs by XTT reduction assay relative to control. More on the design: scale not given: the % may be the effect or the level left. An outline of the steps:
(§2)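 Biofilms grown on autoclaved PVC disks: 1·10^6 cfu ml-1 cells, adhesion 1.5 h at 37 °C shaking 100 rpm, PBS wash, then 48 h at 37 °C in RPMI 1640 (MOPS, pH 7). Metabolic activity read by XTT–menadione reduction, 2 h at 37 °C, supernatant formazan at 490 nm, relative to drug-free control; triplicate on different days.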

The subject of assay [8] is Candida albicans. Put plainly: Antibiofilm activity against Candida albicans 17a18 after 48 hrs by XTT reduction assay relative to control. Also on record: scale not given: the % may be the effect or the level left. The gist of the method: as §2
Assay [9] deals with Meyerozyma guilliermondii. Nature of the assay: Antibiofilm activity against Candida guilliermondii ATCC 6260 after 48 hrs by XTT reduction assay relative to control. Also on record: scale not given: the % may be the effect or the level left. An outline of the steps:
as §2

For assay [10], the system named is Meyerozyma guilliermondii. Put plainly: Antibiofilm activity against Candida guilliermondii a83 after 48 hrs by XTT reduction assay relative to control. Also on record: scale not given: the % may be the effect or the level left.
For assay [11], the system named is Candida albicans. Put plainly: Antibiofilm activity against Candida albicans ATCC 90028 by two dimensional checkerboard dilution method in presence of aspirin. An outline of the steps: (§3)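 Preformed 48 h disk biofilms (RPMI 1640, MOPS pH 7, 37 °C), PBS-washed, exposed 24 h at 37 °C on rocker to two-dimensional checkerboard of anidulafungin plus NSAID in RPMI; NSAID final 0.1 µM to 100 mM. XTT reduction at 490 nm; SMIC = combination giving 50% metabolic reduction versus drug-free control; FIC index calculated; triplicate on different days.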

For assay [12], the system named is Candida albicans. Nature of the assay: Antibiofilm activity against Candida albicans ATCC 24433 by two dimensional checkerboard dilution method in presence of aspirin. An outline of the steps: as §3
Assay [13] relates to Candida albicans. Nature of the assay: Antibiofilm activity against Candida albicans 17a18 by two dimensional checkerboard dilution method in presence of aspirin. The gist of the method: as §3
The subject of assay [14] is Nakaseomyces glabratus. Nature of the assay: Antibiofilm activity against Candida glabrata ATCC 15126 by two dimensional checkerboard dilution method in presence of aspirin. The gist of the method:
as §3

The test system of assay [15] is Nakaseomyces glabratus. Put plainly: Antibiofilm activity against Candida glabrata 18a10 by two dimensional checkerboard dilution method in presence of aspirin. An outline of the steps: as §3
Assay [16] concerns Meyerozyma guilliermondii. Nature of the assay: Antibiofilm activity against Candida guilliermondii a410 by two dimensional checkerboard dilution method in presence of aspirin. An outline of the steps: (§4)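 Biofilms were grown on PVC disks from 2 ml of a 1·10^6 cfu/ml cell suspension. Adhesion ran 1.5 h at 37 °C with shaking at 100 rpm. Disks were PBS-washed, then matured 48 h at 37 °C in RPMI 1640 (MOPS, pH 7). Biofilms were washed again and given 24 h at 37 °C of anidulafungin/NSAID checkerboard combinations (NSAID final 0.1 µM–100 mM). Read-out was XTT-menadione (2 h, 37 °C, 490 nm). SMIC was defined as 50% reduction versus drug-free control, from which FICI was calculated. Triplicates were run on different days.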

The test system of assay [17] is Candida albicans. Nature of the assay: Antibiofilm activity against Candida albicans 17a18 assessed as fractional inhibitory concentration by two dimensional checkerboard dilution method in presence of aspirin. The gist of the method: as §3
Assay [18] concerns Nakaseomyces glabratus. Put plainly: Antibiofilm activity against Candida glabrata ATCC 15126 assessed as fractional inhibitory concentration by two dimensional checkerboard dilution method in presence of aspirin. The gist of the method: as §3
Assay [19] deals with Nakaseomyces glabratus. Nature of the assay: Antibiofilm activity against Candida glabrata 18a10 assessed as fractional inhibitory concentration by two dimensional checkerboard dilution method in presence of aspirin. The gist of the method: as §3
For assay [20], the system named is Candida albicans. Nature of the assay: Antibiofilm activity against Candida albicans ATCC 10231 assessed as fractional inhibitory concentration by two dimensional checkerboard dilution method in presence of diclofenac. The gist of the method:
as §3

For assay [21], the system named is Candida albicans. Nature of the assay: Antibiofilm activity against Candida albicans ATCC 90028 by two dimensional checkerboard dilution method in presence of diclofenac. An outline of the steps: as §3
In assay [22] the test system is Candida albicans. Put plainly: Antibiofilm activity against Candida albicans ATCC 24433 by two dimensional checkerboard dilution method in presence of diclofenac. An outline of the steps:
as §3

Assay [23] has as its system Candida albicans. Put plainly: Antibiofilm activity against Candida albicans ATCC 24433 assessed as fractional inhibitory concentration by two dimensional checkerboard dilution method in presence of diclofenac. The gist of the method:
as §3

Assay [24] has as its system Candida albicans. Nature of the assay: Antibiofilm activity against Candida albicans 17a18 by two dimensional checkerboard dilution method in presence of diclofenac. An outline of the steps: as §3
The subject of assay [25] is Candida albicans. Put plainly: Antibiofilm activity against Candida albicans 17a18 assessed as fractional inhibitory concentration by two dimensional checkerboard dilution method in presence of diclofenac. The gist of the method:
as §3

Assay [26] has as its system Nakaseomyces glabratus. Put plainly: Antibiofilm activity against Candida glabrata ATCC 15126 by two dimensional checkerboard dilution method in presence of diclofenac. The gist of the method: as §3
Assay [27] deals with Nakaseomyces glabratus. Nature of the assay: Antibiofilm activity against Candida glabrata ATCC 15126 assessed as fractional inhibitory concentration by two dimensional checkerboard dilution method in presence of diclofenac. An outline of the steps: as §3
The subject of assay [28] is Candida albicans. Put plainly: Antibiofilm activity against Candida albicans ATCC 24433 by two dimensional checkerboard dilution method in presence of ibuprofen. An outline of the steps: as §3
Assay [29] deals with Candida albicans. Nature of the assay: Antibiofilm activity against Candida albicans ATCC 24433 assessed as fractional inhibitory concentration by two dimensional checkerboard dilution method in presence of ibuprofen. An outline of the steps:
as §3

Assay [30] relates to Candida albicans. Put plainly: Antibiofilm activity against Candida albicans 17a18 by two dimensional checkerboard dilution method in presence of ibuprofen. The gist of the method:
as §3

In assay [31] the test system is Nakaseomyces glabratus. Put plainly: Antibiofilm activity against Candida glabrata ATCC 15126 by two dimensional checkerboard dilution method in presence of ibuprofen. An outline of the steps:
as §3

Assay [32] concerns Nakaseomyces glabratus. Put plainly: Antibiofilm activity against Candida glabrata ATCC 15126 assessed as fractional inhibitory concentration by two dimensional checkerboard dilution method in presence of ibuprofen. The gist of the method: as §3
Assay [33] deals with Nakaseomyces glabratus. Put plainly: Antibiofilm activity against Candida glabrata 18a10 by two dimensional checkerboard dilution method in presence of ibuprofen. An outline of the steps: as §3
In assay [34] the test system is Meyerozyma guilliermondii. Put plainly: Antibiofilm activity against Candida guilliermondii a83 by two dimensional checkerboard dilution method in presence of ibuprofen. The gist of the method:
as §4

Assay [35] deals with Meyerozyma guilliermondii. Nature of the assay: Antibiofilm activity against Candida guilliermondii a410 by two dimensional checkerboard dilution method in presence of ibuprofen. An outline of the steps: as §4
Assay [36] concerns Meyerozyma guilliermondii. Put plainly: Antibiofilm activity against Candida guilliermondii a410 assessed as fractional inhibitory concentration by two dimensional checkerboard dilution method in presence of ibuprofen. An outline of the steps:
as §4

Turning to `CC(C)Cc1ccc(C(C)C(=O)O)cc1` (stereo unspecified) [IBUPROFEN], in the assay on Candida albicans [1], the Activity is 16.26%.
Consider `CC(=O)Oc1ccccc1C(=O)O` [ASPIRIN], for which the figures for the Activity (with Candida albicans [2]; in assay [3]) were 48.75% and 43.25%, respectively.
Regarding `O=C([O-])Cc1ccccc1Nc1c(Cl)cccc1Cl.[Na+]` [DICLOFENAC SODIUM], the Activity in assay [4] is 58.69%; in [5], 60.98%; in the assay on Candida albicans [6], 51.15%.
As to `CCCCCOc1ccc(-c2ccc(-c3ccc(C(=O)N[C@@H]4C[C@@H](O)[C@@H](O)NC(=O)[C@@H]5[C@@H](O)[C@@H](C)CN5C(=O)[C@H]([C@@H](C)O)NC(=O)[C@H]([C@H](O)[C@@H](O)c5ccc(O)cc5)NC(=O)[C@@H]5C[C@@H](O)CN5C(=O)[C@H]([C@H](C)O)NC4=O)cc3)cc2)cc1`, the Activity in assay [7] came out at 45.62%; in the assay on Candida albicans [8], 29.31%; in assay [9], 51.21%; in assay [10], 47.83%. The MIC (in the assay on Candida albicans [11]; in the assay with Candida albicans [12]; with Candida albicans [13]; in the assay with Nakaseomyces glabratus [14]; in the assay with Nakaseomyces glabratus [15]; in assay [16]) was 0.1 µg/mL each time. Further, the MIC in the assay with Candida albicans [21] amounted to 0.1 µg/mL; with Candida albicans [22] it was 0.1 µg/mL; in the assay on Candida albicans [24], 0.1 µg/mL; in the assay with Nakaseomyces glabratus [26], 0.2 µg/mL; with Candida albicans [28], 0.4 µg/mL; in the assay with Candida albicans [30] it was 0.4 µg/mL. For the same molecule, the MIC in the assay with Nakaseomyces glabratus [31] amounted to 0.1 µg/mL; with Nakaseomyces glabratus [33] it was 0.1 µg/mL; in assay [34] it was 0.1 µg/mL; in [35], 0.4 µg/mL. Moreover, the Ratio with Candida albicans [17], with Nakaseomyces glabratus [18], in the assay on Nakaseomyces glabratus [19], in the assay on Candida albicans [20], in the assay with Candida albicans [23] and in the assay on Candida albicans [25] was 0.05 throughout. For the same molecule, the Ratio was found to be 0.1 in the assay with Nakaseomyces glabratus [27], 0.2 with Candida albicans [29], 0.05 with Nakaseomyces glabratus [32] and 0.2 in [36].

The values above are taken from ChEMBL document CHEMBL3758165, “In vitro interactions between anidulafungin and nonsteroidal anti-inflammatory drugs on biofilms of Candida spp” (2016).
